Assay results: ChEMBL document CHEMBL3351600, “Sulfur, selenium and tellurium pseudopeptides: synthesis and biological evaluation” (Bioorg Med Chem, 2014)

Tests used:
[1] = test system: MCF7; test: Cytotoxicity against human MCF7 cells assessed as cell viability after 24 hrs incubation by MTT assay; format: functional, cell-based; settings: MCF7, 24 h
Outline: (§1)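 Cell lines came from DSMZ; primary human fibroblasts served as non-cancer controls. Cells were grown in medium with 10% FCS, seeded at 50,000 cells/ml, and grown 2 days at 37 °C, 10% CO2. Serial dilutions were then added for 24 h. MTT (final 0.5 mg/ml) was added for 2 h. Formazan was pelleted, PBS-washed, dissolved in isopropanol/0.4% HCl and read at 590 nm. Two parallel experiments were run. IC50 was taken as the concentration giving 50% of untreated-control absorbance.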

[2] = Growth inhibition of human HCC2998 cells after 48 hrs; format: functional; settings: HCC 2998, 48 h
Outline: (§2)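 NCI-60 human tumour cell line panel screen run at the US National Cancer Institute under its standard cytotoxicity protocol. It covers leukaemia, NSCLC, colon, CNS, melanoma, ovarian, renal, prostate and breast lines. An initial single-dose test was followed by five-dose testing with 48 h compound exposure.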

[3] = test system: TK-10; test: Growth inhibition of human TK10 cells after 48 hrs; format: functional; settings: TK-10, 48 h
Outline: (§3)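 Run by the NCI 58-cell-line screen under its standard cytotoxicity protocol. Compounds were first tested at a single dose, then at five doses. Cells were exposed to compound for 48 h.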

[4] = test system: Saccharomyces cerevisiae; test: Antimicrobial activity against Saccharomyces cerevisiae assessed as inhibition at 20 ug/6 mm disk after 1 to 2 days by agar diffusion assay; format: functional
Outline: (§4)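 Standard agar diffusion: 6-mm paper disks loaded with 20 µg of compound were placed on inoculated plates. Inhibition-zone diameter (mm) was read after 1 and 2 days of growth.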

[5] = test system: NCI-H322M; test: Growth inhibition of human NCI-H322M cells after 48 hrs; format: functional; outline: as §2
[6] = test system: 786-0; test: Growth inhibition of human 786-0 cells after 48 hrs; format: functional; settings: 786-0, 48 h; outline: as §2
[7] = test system: A-431; test: Cytotoxicity against human A431 cells assessed as cell viability after 24 hrs incubation by MTT assay; format: functional, cell-based; settings: A-431, 24 h; outline: as §1
[8] = test system: Aspergillus niger; test: Antimicrobial activity against Aspergillus niger assessed as inhibition at 20 ug/6 mm disk after 1 to 2 days by agar diffusion assay; format: functional; outline: as §4
[9] = test system: NCI-H226; test: Growth inhibition of human NCI-H226 cells after 48 hrs; format: functional; settings: NCI-H226, 48 h; outline: as §2
[10] = test system: A549; test: Growth inhibition of human A549/ATCC cells after 48 hrs; format: functional; settings: A549, 48 h; outline: as §2
[11] = test system: MDA-MB-435; test: Growth inhibition of human MDA-MB-435 cells after 48 hrs; format: functional; settings: MDA-MB-435, 48 h; outline: as §2
[12] = Growth inhibition of human OVCAR5 cells after 48 hrs; format: functional; settings: OVCAR-5, 48 h; outline: as §2
[13] = Growth inhibition of human RPMI8226 cells after 48 hrs; format: functional; settings: RPMI-8226, 48 h; outline: as §2
[14] = test system: SK-MEL-5; test: Growth inhibition of human SK-MEL-5 cells after 48 hrs; format: functional; settings: SK-MEL-5, 48 h; outline: as §3
[15] = test system: HOP-62; test: Growth inhibition of human HOP62 cells after 48 hrs; format: functional; settings: HOP-62, 48 h; outline: as §2
[16] = Growth inhibition of human COLO205 cells after 48 hrs; format: functional; settings: COLO 205, 48 h; outline: as §2
[17] = test system: T47D; test: Growth inhibition of human T47D cells after 48 hrs; format: functional; outline: as §3
[18] = read-out: pLC50 (the source's name) (converted)

COc1ccc(N(CC(=O)NCCC[Te]c2ccccc2)C(=O)CNC(=O)OC(C)(C)C)cc1
IC50 [1]: 5 µM
GI50 [2]: 2.57 µM
CC50 [2, 18]: 27.5 µM
TGI ([2]; read-out: pTGI (converted)): 6.61 µM
GI50 [3]: 3.89 µM
LC50 [3]: 100 µM
TGI ([3]; read-out: pTGI (converted)): 10.7 µM
diameter of the inhibition zone (DIZ) [4]: 0 mm
GI50 [5]: 2.29 µM
CC50 [5, 18]: > 100 µM
TGI ([5]; read-out: pTGI (converted)): 6.61 µM
GI50 [6]: 3.72 µM
LC50 [6]: 56.2 µM
TGI ([6]; read-out: pTGI (converted)): 12.9 µM
IC50 [7]: 5 µM
diameter of the inhibition zone (DIZ) [8]: 0 mm
GI50 [9]: 2.29 µM
CC50 [9, 18]: 79.4 µM
TGI ([9]; read-out: pTGI (converted)): 5.37 µM
GI50 [10]: 0.525 µM
CC50 [10, 18]: 6.76 µM
TGI ([10]; read-out: pTGI (converted)): 2.19 µM
GI50 [11]: 3.31 µM
CC50 [11, 18]: 51.3 µM
TGI ([11]; read-out: pTGI (converted)): 13.5 µM
Retention_time: 1.548 min
GI50 [12]: 3.02 µM
LC50 [12]: 38.9 µM
TGI ([12]; read-out: pTGI (converted)): 7.41 µM
GI50 [13]: 2.4 µM
CC50 [13, 18]: > 100 µM
TGI ([13]; read-out: pTGI (converted)): 7.24 µM
GI50 [14]: 3.16 µM
CC50 [14, 18]: 34.7 µM
TGI ([14]; read-out: pTGI (converted)): 9.12 µM
GI50 [15]: 2.19 µM
CC50 [15, 18]: 11 µM
TGI ([15]; read-out: pTGI (converted)): 4.68 µM
GI50 [16]: 2 µM
CC50 [16, 18]: 7.24 µM
TGI ([16]; read-out: pTGI (converted)): 3.8 µM
GI50 [17]: 11.2 µM
LC50 [17]: > 100 µM
TGI ([17]; read-out: pTGI (converted)): 40.7 µM
